The values below come from ChEMBL document CHEMBL1147969, “Synthesis of some novel heterocyclic compounds derived from diflunisal hydrazide as potential anti-infective and anti-inflammatory agents” (2007).

In general, inhibition in vivo refers to the drop in the measured response relative to a control, in per cent. One may read the MIC as the lowest concentration found to suppress growth. High values mean a need for much substance, low ones inhibition by little substance.

Assay [1] deals with Mus musculus. Put plainly: Antiinflammatory activity against BALB/c mouse assessed as inhibition of carrageenan-induced paw edema at 50 mg/kg, po after 4 hrs. In kind it is functional. Summed up:
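Mice were fasted on the last day (water only) and dosed by gavage at 50 mg/kg, suspended in 0.5% methyl cellulose; controls got vehicle, six mice per group. After 60 min, 0.5 mg/mL carrageenan in saline was injected subplantar into the right hind paw, with saline in the left. The right–left thickness difference was read by microcaliper at 4 h. % inhibition = (n−n0)/n×100 versus control.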

Assay [2] relates to Mus musculus. Put plainly: Antinociceptive activity against mouse assessed as paw withdrawal latency at 50 mg/kg, po after 60 mins by hot plate test. In kind it is functional. Summed up: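 Hot plate was set at 55 °C. Latency to jumping or hind-paw licking was recorded before and 60 min after oral dosing at 50 mg/kg, or vehicle, with a 30 s cutoff. Groups had at least eight mice each. Testing was done between 2:00 and 4:00 pm.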
On the technique in general: In hot-plate and tail-flick tests a longer latency is read as antinociception.

The subject of assay [3] is Proteus vulgaris. Put plainly: Antimicrobial activity against Proteus vulgaris A161 […]. In kind it is functional. An outline of the steps: (§1)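 For broth microdilution, inocula came from 12 h broth cultures adjusted to 0.5 McFarland. Test agents in 10% DMSO were serially diluted twofold (7.8–500) in nutrient broth. Wells were shaken 20 s at 300 rpm and incubated 24 h. Clear wells were plated on nutrient agar to check growth. MIC was the lowest concentration inhibiting growth. Each compound was screened twice per organism.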

For assay [4], the system named is Proteus vulgaris. Put plainly: Antimicrobial activity against Proteus vulgaris KUKEM1329 by disk diffusion method at 300 ug/disc. It is filed as functional. Summed up:
as §1
Background: A growth-free zone around the sample is the usual read-out of agar diffusion tests.

Assay [5] deals with Streptococcus pyogenes. Put plainly: Antimicrobial activity against Streptococcus pyogenes KUKEM676 by disk diffusion method at 300 ug/disc. In kind it is functional. An outline of the steps: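 Mueller-Hinton agar was spread with 10^8 CFU/mL bacteria. 6 mm discs held 300 per disc of test agent, with DMSO discs as negative controls. Plates were incubated 24 h, at 37 °C for clinical strains or 27 °C for plant-associated strains. Zone of inhibition diameter in mm was measured. Each assay was repeated twice.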

Another assay relates to Sindbis virus. Put plainly: Antiviral activity against Sindbis virus-induced cytopathogenicity at 16 ug/mL. It is filed as functional, organism-based. A general note: Cytopathic effects are the visible damage that an infection or toxin causes in cultured cells.
Assay [6] relates to Aspergillus flavus. Put plainly: Antifungal activity against Aspergillus flavus after 72 hrs by agar dilution method. It is filed as functional. An outline of the steps: (§2)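 Fungal isolates were screened on agar dilution plates. Test agents in 10% DMSO were mixed into potato dextrose agar containing 0.5% v/v Tween 20, over a range of 7.8–500. Plates were spot-inoculated with 10^4 spore/mL and held 72 h, at 27 °C for plant isolates or 37 °C for clinical isolates. MIC was the lowest concentration with no growth. Each test was repeated at least twice.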

In assay [7] the test system is Aspergillus flavus. Put plainly: Antifungal activity against Aspergillus flavus at 300 ug/disc after 72 hrs by disk diffusion method. It is filed as functional. Summed up:
(§3)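 Disc diffusion was run on potato dextrose agar seeded with 10^4 spore/mL. 6 mm discs each carried 300 per disc of test agent. DMSO-impregnated discs served as negative controls. Plates were incubated 72 h, at 27 °C for plant-associated isolates or 37 °C for clinical isolates. The read-out was inhibition zone diameter in mm. Each assay was repeated twice.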

Assay [8] relates to Aspergillus versicolor. Put plainly: Antifungal activity against Aspergillus variecolor after 72 hrs by agar dilution method. In kind it is functional. Summed up:
as §2

For assay [9], the system named is Aspergillus versicolor. Put plainly: Antifungal activity against Aspergillus variecolor at 300 ug/disc after 72 hrs by disk diffusion method. It is filed as functional. An outline of the steps:
as §3

Assay [10] deals with Trichophyton rubrum. Put plainly: Antifungal activity against Trichophyton rubrum after 72 hrs by agar dilution method. In kind it is functional. An outline of the steps:
as §2

Assay [11] concerns Trichophyton rubrum. Put plainly: Antifungal activity against Trichophyton rubrum at 300 ug/disc after 72 hrs by disk diffusion method. In kind it is functional. An outline of the steps:
as §3

In another assay the test system is Coxsackievirus B4. Put plainly: Antiviral activity against Coxsackie virus B4-induced cytopathogenicity at 16 ug/mL. It is filed as functional, organism-based.
Assay [12] deals with Human alphaherpesvirus 1. Put plainly: Antiviral activity against TK positive HSV1 KOS-induced cytopathogenicity at 16 ug/mL. In kind it is functional, organism-based.
In a further assay the test system is Punta Toro virus. Put plainly: Antiviral activity against Punta Toro virus-induced cytopathogenicity at 16 ug/mL. It is filed as functional, organism-based.
For assay [13], the system named is Human alphaherpesvirus 1. Put plainly: Antiviral activity against acyclovir resistant TK positive HSV1 KOS-induced cytopathogenicity at 16 ug/mL. It is filed as functional, organism-based.
For the next assay, the system named is Enterococcus faecalis. Put plainly: Antimicrobial activity against Enterococcus faecalis ATCC […] by microwell dilution method. In kind it is functional. Summed up:
as §1

The test system of another assay is Escherichia coli. Put plainly: Antimicrobial activity against Escherichia coli A1 by microwell dilution method. It is filed as functional. Summed up: as §1
In assay [14] the test system is Streptococcus pyogenes. Put plainly: Antimicrobial activity against Streptococcus pyogenes ATCC 176 by microwell dilution method. It is filed as functional. An outline of the steps: as §1
For assay [15], the system named is Streptococcus pyogenes. Put plainly: Antimicrobial activity against Streptococcus pyogenes KUKEM676 by microwell dilution method. In kind it is functional. An outline of the steps:
as §1

Assay [16] deals with Trichophyton benhamiae. Put plainly: Antifungal activity against Trichophyton mentagrophytes after 72 hrs by agar dilution method. In kind it is functional, Arthroderma benhamiae. An outline of the steps: as §2
Assay [17] relates to Trichophyton benhamiae. Put plainly: Antifungal activity against Trichophyton mentagrophytes at 300 ug/disc after 72 hrs by disk diffusion method. In kind it is functional, Arthroderma benhamiae. Summed up: as §3

Values after ≈ are worked out from the molar mass of the structure shown. Active and inactive are the calls of the source.

As for `Cn1c(-c2cc(-c3ccc(F)cc3F)ccc2O)n[nH]c1=S`, the inhibition in vivo at 50 mg/kg with Mus musculus [1] amounted to 56.9%. The Paw withdrawal latency in the assay on Mus musculus [2] was determined as 16.4 s. In addition, the “inhibition zone (IZ)” value is 10 mm in the assay with Proteus vulgaris [3] and 8 mm in the assay on Proteus vulgaris [4].

The molecule `CO/N=C(\C(=O)N[C@@H]1C(=O)N2C(C(=O)[O-])=C(C[N+]3(C)CCCC3)CS[C@H]12)c1csc(N)n1` [CEFEPIME] yielded an MIC against Streptococcus pyogenes [5] of 31.2 µg/mL (≈ 65 µM).

With `Cc1ccc(-n2c(-c3cc(-c4ccc(F)cc4F)ccc3O)n[nH]c2=S)cc1`, the inhibition in vivo at 50 mg/kg with Mus musculus [1] is 51.6%. In addition, the Paw withdrawal latency in the assay with Mus musculus [2] was determined as 14.2 s.

Turning to `COc1ccc(Nc2nnc(-c3cc(-c4ccc(F)cc4F)ccc3O)s2)cc1`, in the assay with Mus musculus [1], the inhibition in vivo at 50 mg/kg was 55.3%. Also, the Paw withdrawal latency in the assay with Mus musculus [2] was determined as 19.2 s.

Turning to `Oc1ccc(-c2ccc(F)cc2F)cc1-c1n[nH]c(=S)n1C1CCCCC1`, in the assay with Mus musculus [1], the inhibition in vivo at 50 mg/kg stood at 64.4%. The Paw withdrawal latency in the assay on Mus musculus [2] was 13.2 s. Also, the “inhibition zone (IZ)” value with Proteus vulgaris [3] is on record as 10 mm; in the assay on Proteus vulgaris [4], 12 mm. Also, the outcome with Sindbis virus was Active.

In the case of `CCn1c(-c2cc(-c3ccc(F)cc3F)ccc2O)n[nH]c1=S`, the inhibition in vivo at 50 mg/kg with Mus musculus [1] worked out at 46.2%. The Paw withdrawal latency in the assay with Mus musculus [2] stood at 17.1 s. The “inhibition zone (IZ)” value in the assay with Proteus vulgaris [3] is 9 mm; with Proteus vulgaris [4], 9 mm; with Aspergillus flavus [6], 16 mm; with Aspergillus versicolor [8], 14 mm; with Trichophyton rubrum [10], 16 mm. The figures for the MIC against Aspergillus flavus [7], in the assay on Aspergillus versicolor [9] and with Trichophyton rubrum [11] were 31.2 µg/mL (≈ 93.7 µM), 31.2 µg/mL (≈ 93.7 µM) and 15.2 µg/mL (≈ 45.7 µM), respectively. In addition, the outcome with Coxsackievirus B4 was Active.

Consider `C=CCNc1nnc(-c2cc(-c3ccc(F)cc3F)ccc2O)s1`, for which, in the assay with Mus musculus [1], the inhibition in vivo at 50 mg/kg is 57.2%. Besides, the Paw withdrawal latency in the assay on Mus musculus [2] amounted to 13.9 s. Moreover, the result in the assay on Coxsackievirus B4, in the assay on Human alphaherpesvirus 1 [12], in the assay on Sindbis virus, in the assay with Punta Toro virus and in the assay on Human alphaherpesvirus 1 [13] was Active.

Take `C=CCn1c(-c2cc(-c3ccc(F)cc3F)ccc2O)n[nH]c1=S`: in the assay with Mus musculus [1], the inhibition in vivo at 50 mg/kg was 73%. Besides, the Paw withdrawal latency in the assay with Mus musculus [2] was 16.8 s. Further, the “inhibition zone (IZ)” value is 10 mm with Enterococcus faecalis; 12 mm in the assay on Escherichia coli; 10 mm in the assay with Proteus vulgaris [3]; 9 mm in the assay on Proteus vulgaris [4]; 12 mm in the assay with Streptococcus pyogenes [14]; 14 mm in the assay with Streptococcus pyogenes [15]. Besides, the “inhibition zone (IZ)” value in the assay on Aspergillus flavus [6] was 14 mm; in the assay with Aspergillus versicolor [8] it was 10 mm; with Trichophyton benhamiae [16], 14 mm. Further, the MIC against Streptococcus pyogenes [5] is 62.2 µg/mL (≈ 180 µM); against Aspergillus flavus [7], 31.2 µg/mL (≈ 90.5 µM); with Aspergillus versicolor [9], 62.5 µg/mL (≈ 181 µM); with Trichophyton benhamiae [17], 31.2 µg/mL (≈ 90.5 µM).

Regarding `CCN[C@@H]1C[C@H](N)[C@@H](O[C@H]2OC(CN)=CC[C@H]2N)[C@H](O)[C@H]1O[C@H]1OC[C@](C)(O)[C@H](NC)[C@H]1O` [NETILMICIN], the MIC against Aspergillus flavus [7] was 15.6 µg/mL (≈ 32.8 µM); against Aspergillus versicolor [9], 62.5 µg/mL (≈ 131 µM); against Trichophyton rubrum [11] it was 15.6 µg/mL (≈ 32.8 µM); against Trichophyton benhamiae [17], 31.2 µg/mL (≈ 65.7 µM).

In the case of `Oc1ccc(-c2ccc(F)cc2F)cc1-c1nnc(NC2CCCCC2)o1`, the inhibition in vivo at 50 mg/kg in the assay on Mus musculus [1] turned out to be 23.8%. Moreover, in the assay with Mus musculus [2], the Paw withdrawal latency worked out at 12 s.

`COc1ccc(Nc2nnc(-c3cc(-c4ccc(F)cc4F)ccc3O)o2)cc1`: the inhibition in vivo at 50 mg/kg in the assay on Mus musculus [1] was 35.3%. Besides, the Paw withdrawal latency in the assay with Mus musculus [2] worked out at 12 s.

For the molecule `CCNc1nnc(-c2cc(-c3ccc(F)cc3F)ccc2O)s1`, the inhibition in vivo at 50 mg/kg in the assay with Mus musculus [1] was 50.2%. Moreover, the Paw withdrawal latency in the assay on Mus musculus [2] was 13.5 s.
